Laboratory results from ChEMBL document CHEMBL1124033, “N-aryl 3-halogenated azetidin-2-ones and benzocarbacephems, inhibitors of beta-lactamases” (J Med Chem, 1988).

What follows are compounds tested against Beta-lactamase TEM (Escherichia coli, UniProt P62593) (assay: Inhibition constant (Ki) for TEM-1 beta-lactamase).
Procedure, shortened: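 Partially purified plasmid pBR322-encoded TEM-1 β-lactamase; computerized microacidimetric assay at pH 7, 37 °C. Time-dependent inactivation was checked by monitoring activity after enzyme preincubation with inhibitor at 1 to 100 concentrations.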

Sequence of Beta-lactamase TEM (P62593 whole entry): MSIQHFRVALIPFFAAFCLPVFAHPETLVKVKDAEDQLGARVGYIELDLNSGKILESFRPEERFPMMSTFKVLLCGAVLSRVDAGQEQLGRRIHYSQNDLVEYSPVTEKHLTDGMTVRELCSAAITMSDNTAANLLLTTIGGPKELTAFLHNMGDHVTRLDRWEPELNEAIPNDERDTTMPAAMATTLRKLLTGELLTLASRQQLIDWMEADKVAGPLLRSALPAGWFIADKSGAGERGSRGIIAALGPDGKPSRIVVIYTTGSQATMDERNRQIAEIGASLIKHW

| SMILES | Ki [µM] |
| --- | --- |
| CC1(C)S[C@@H]2[C@H](NC(=O)Cc3ccccc3)C(=O)N2[C@H]1C(=O)O [PENICILLIN G] | 20 |
| Cc1ccc(C(=O)O)cc1N1CC(F)C1=O (stereo unspecified) | 20 |
| Cc1ccc(C(=O)O)cc1N1CC(Br)C1=O (stereo unspecified) | 40 |
| O=C(O)c1ccc2c(c1)N1C(=O)CC1CC2Cl (stereo unspecified) | 50 |
| O=C(O)c1ccc2c(c1)N1C(=O)CC1CC2 (stereo unspecified) | 20 |
| Cc1ccc(C(=O)O)cc1N1CC(Br)(Br)C1=O | 160 |
| Cc1ccc(C(=O)O)cc1N1CC(F)(F)C1=O | 83 |
| Cc1ccc(C(=O)O)cc1N1CCC1=O | 10 |
| Cc1ccc(C(=O)O)cc1N1CC(F)(Br)C1=O (stereo unspecified) | 60 |
| Cc1onc(-c2ccccc2Cl)c1C(=O)N[C@@H]1C(=O)N2[C@@H]1SC(C)(C)[C@@H]2C(=O)O [CLOXACILLIN] | 13 |
| O=C(O)c1ccc2c(c1)N1C(=O)CC1CC2F (stereo unspecified) | 39 |
